One series deals with T1, OATP1B1 (Homo sapiens, UniProt Q9Y6L6).
T1 sequence (Q9Y6L6 1-691): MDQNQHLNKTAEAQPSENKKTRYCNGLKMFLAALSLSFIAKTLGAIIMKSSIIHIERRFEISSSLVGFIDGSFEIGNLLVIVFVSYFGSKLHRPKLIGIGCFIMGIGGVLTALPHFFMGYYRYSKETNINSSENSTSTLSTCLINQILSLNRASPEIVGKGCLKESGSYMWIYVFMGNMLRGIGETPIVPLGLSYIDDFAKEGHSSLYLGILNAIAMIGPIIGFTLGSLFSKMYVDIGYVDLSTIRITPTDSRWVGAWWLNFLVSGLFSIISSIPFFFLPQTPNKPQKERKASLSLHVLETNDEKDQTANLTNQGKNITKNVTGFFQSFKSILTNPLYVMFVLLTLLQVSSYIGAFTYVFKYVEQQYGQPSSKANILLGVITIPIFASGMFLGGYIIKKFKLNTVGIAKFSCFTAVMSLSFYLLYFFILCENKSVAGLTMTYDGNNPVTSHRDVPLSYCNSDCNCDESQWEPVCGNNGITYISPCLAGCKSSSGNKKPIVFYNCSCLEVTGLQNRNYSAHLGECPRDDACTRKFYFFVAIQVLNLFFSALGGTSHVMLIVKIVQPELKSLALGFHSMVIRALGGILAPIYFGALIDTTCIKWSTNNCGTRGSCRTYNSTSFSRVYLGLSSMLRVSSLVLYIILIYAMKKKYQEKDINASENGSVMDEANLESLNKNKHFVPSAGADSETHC
Type of series: cell-based. The note with it: HEK293 OATP1B1 cells. The method in brief:
(§1)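 Transporter-overexpressing HEK293 cells were cultured in DMEM with 10% FBS, 1% penicillin/streptomycin and selection antibiotics at 37°C, 5% CO₂. Test compounds were screened at 10 μM and 30 μM, and uptake was quantified as normalised peak areas. For OATP1B1/1B3, uptake was compared with empty-vector cells, and for OATP1B1 also with cells treated with the inhibitor cyclosporine A.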

Another series deals with T2, OATP1B3 (Homo sapiens, UniProt Q9NPD5).
T2 sequence (Q9NPD5 1-702): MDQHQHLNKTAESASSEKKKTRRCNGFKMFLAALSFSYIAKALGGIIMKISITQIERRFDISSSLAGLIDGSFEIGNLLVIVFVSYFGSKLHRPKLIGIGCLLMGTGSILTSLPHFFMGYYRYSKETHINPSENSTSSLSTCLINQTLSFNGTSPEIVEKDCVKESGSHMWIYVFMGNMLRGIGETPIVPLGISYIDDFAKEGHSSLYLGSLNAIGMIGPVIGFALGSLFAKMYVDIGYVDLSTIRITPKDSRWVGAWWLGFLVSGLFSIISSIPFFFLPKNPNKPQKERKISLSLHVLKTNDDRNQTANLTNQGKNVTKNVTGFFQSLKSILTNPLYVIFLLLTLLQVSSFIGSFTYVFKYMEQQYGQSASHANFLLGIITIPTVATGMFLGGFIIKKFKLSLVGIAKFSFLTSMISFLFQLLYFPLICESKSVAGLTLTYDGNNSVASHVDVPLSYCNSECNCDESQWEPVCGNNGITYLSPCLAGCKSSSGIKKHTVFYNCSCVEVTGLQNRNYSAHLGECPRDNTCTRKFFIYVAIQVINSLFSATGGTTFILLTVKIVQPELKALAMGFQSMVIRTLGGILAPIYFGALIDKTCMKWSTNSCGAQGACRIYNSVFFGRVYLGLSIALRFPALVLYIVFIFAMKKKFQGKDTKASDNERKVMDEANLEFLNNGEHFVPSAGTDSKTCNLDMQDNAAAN
Kind of series: Substrate screening in HEK293 cells expressing OATP1B3. Type of series: cell-based. The method in brief: as §1

Another series addresses T3, BCRP (Homo sapiens, UniProt Q9UNQ0).
T3 sequence (Q9UNQ0 1-655): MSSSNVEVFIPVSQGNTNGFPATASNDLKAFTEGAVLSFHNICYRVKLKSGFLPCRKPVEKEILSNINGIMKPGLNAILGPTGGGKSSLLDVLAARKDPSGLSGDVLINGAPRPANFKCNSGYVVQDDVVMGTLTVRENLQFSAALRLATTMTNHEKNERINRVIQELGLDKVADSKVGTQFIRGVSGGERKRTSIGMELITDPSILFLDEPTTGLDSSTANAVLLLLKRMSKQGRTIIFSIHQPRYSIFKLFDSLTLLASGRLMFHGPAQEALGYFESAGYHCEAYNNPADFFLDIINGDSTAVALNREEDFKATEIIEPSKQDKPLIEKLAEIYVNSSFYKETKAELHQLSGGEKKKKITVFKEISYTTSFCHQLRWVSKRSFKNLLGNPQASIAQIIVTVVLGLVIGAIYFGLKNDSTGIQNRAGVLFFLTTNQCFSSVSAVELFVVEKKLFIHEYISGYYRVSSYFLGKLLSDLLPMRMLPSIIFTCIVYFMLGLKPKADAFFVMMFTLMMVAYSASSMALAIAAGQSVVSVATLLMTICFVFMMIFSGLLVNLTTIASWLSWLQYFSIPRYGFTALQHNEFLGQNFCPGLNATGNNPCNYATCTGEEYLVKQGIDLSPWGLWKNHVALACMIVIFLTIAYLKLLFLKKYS
Type of series: cell-based. The note with it: for Uptake in BCRP-expressing HEK293 cells compared to same cell line with Ko143: 10 μM and 30 μM, 30 min; for BCRP substrate classification: HEK293 BCRP cells. In short, it runs like this: as §1

In another series the test system is ABCG2 p.Q141K variant. Type of series: in vivo, human. The note with it: two p.Q141K (CA) vs nine REF (CC) individuals; T = 0 h. In short, it runs like this:
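Open-label fixed-sequence crossover in 11 healthy non-smoking adults aged 18–64. Single oral rosuvastatin 10 mg given after an overnight fast, with fasting continued 4 h. Heparinised venous plasma was stored at −70°C and analysed by LC–MS. ABCG2 c.421C>A was genotyped blind by PCR and Sanger sequencing. Nine CC and two CA subjects were compared at T = 0 h and by noncompartmental PK, using log-transformed geometric means and unpaired t-tests.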

The format of series [1] is in vivo, human. The note with it: for AUC0−24, geometric mean ratio (90% CI) of rosuvastatin + eltrombopag arm to rosuvastatin alone arm / C0 at 0 h / Cmax / AUC(0-t): both, plasma, oral; for AUC(0-t): geometric mean (90% CI); for Effect of eltrombopag administration on plasma concentrations (in words): eltrombopag 75 mg daily for 5 days.
For another series, the target named is P-gp (Homo sapiens, UniProt P08183). Kind of series: Inhibitor screening of [3H]digoxin accumulation in HEK293 cells expressing P-gp. Type of series: cell-based. In short, it runs like this:
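HEK293 lines overexpressing the named transporter were grown in DMEM with 10% FBS, 1% penicillin/streptomycin and line-specific selection antibiotics, at 37°C, humidified, 5% CO₂. Cell-based uptake assays measured inhibition of transporter activity.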

The mark [2] stands for this setting: human, 10 mg, AUC0−4, rosuvastatin alone arm.
Where [3] appears, read: human, AUC0−4, rosuvastatin + eltrombopag arm.

The structures appear in SMILES notation. Where two headings read alike, the source gives them in different places.

Chain of P-gp (P08183 whole entry): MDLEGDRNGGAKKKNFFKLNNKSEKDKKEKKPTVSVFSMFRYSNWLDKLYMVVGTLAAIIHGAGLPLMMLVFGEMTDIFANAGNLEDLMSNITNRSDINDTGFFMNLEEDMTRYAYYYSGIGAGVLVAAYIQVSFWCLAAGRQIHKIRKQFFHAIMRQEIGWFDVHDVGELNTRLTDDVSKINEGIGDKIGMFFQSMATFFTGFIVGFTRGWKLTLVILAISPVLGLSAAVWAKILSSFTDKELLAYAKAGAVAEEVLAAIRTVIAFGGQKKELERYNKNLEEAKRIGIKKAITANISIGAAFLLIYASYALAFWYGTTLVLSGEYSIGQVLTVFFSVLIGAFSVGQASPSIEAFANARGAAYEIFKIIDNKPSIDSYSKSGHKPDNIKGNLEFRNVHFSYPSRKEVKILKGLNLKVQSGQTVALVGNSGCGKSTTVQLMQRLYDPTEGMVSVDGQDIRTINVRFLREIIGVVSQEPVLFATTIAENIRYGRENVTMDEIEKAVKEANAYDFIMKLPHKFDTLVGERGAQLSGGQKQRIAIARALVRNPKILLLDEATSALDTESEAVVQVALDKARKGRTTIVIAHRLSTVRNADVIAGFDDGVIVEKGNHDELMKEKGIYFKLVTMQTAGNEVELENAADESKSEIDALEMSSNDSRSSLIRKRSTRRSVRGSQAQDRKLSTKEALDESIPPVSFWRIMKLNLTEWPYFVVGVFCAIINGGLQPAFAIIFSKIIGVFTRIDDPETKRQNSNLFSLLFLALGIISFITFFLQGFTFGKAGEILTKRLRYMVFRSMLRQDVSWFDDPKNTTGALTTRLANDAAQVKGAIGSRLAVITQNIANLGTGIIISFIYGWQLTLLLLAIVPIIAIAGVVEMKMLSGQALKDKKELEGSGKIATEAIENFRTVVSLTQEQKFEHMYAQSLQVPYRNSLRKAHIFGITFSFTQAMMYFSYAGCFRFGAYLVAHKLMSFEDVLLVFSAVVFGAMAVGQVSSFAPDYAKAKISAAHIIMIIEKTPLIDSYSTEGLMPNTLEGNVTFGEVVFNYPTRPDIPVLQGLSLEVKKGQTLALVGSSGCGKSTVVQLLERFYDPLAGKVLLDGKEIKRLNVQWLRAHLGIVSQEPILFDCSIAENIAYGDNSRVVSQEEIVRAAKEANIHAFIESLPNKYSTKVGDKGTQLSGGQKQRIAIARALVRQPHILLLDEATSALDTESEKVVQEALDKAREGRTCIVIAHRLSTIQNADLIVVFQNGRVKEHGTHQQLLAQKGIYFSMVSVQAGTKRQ

One may read the Cmax as the highest concentration seen after dosing. A word on the AUC(0-t): it is the area under the concentration-time curve up to a stated or last time point. `O=C(O)c1c(O)c(Cl)cc(Br)c1O` [BCDBA, 3‐bromo‐5‐chloro‐2,6‐dihydroxybenzoic acid]: the OATP1B1 substrate classification result at OATP1B1 is reported as “not substrates”. In addition, the OATP1B3 substrate classification result on OATP1B3 is given as “not substrates”. In addition, on BCRP, the “Uptake in BCRP-expressing HEK293 cells compared to same cell line with Ko143” value is recorded as “significantly reduced” and the BCRP substrate classification result is “BCRP substrates”. Also, in the series on ABCG2 p.Q141K variant, the “Baseline concentrations, heterozygous p.Q141K vs homozygous reference allele” value was “significantly higher”. In series [1] (human), the “AUC0−24, geometric mean ratio (90% CI) of rosuvastatin + eltrombopag arm to rosuvastatin alone arm” value is listed as 0.95 (0.89–1.02); P = 0.38; the C0 at 0 h came to 0.57 ng/mL; the concentration peaked (Cmax) at 0.7 ng/mL. In addition, in series [1] (human, 10 mg), the C0 at 0 h amounted to 0.64 ng/mL and the peak concentration (Cmax) stood at 0.7 ng/mL. In series [1] (setting [2]), this compound yielded an AUC(0-t) of 2.13 ng·h/mL. Moreover, the AUC(0-t) in series [1] (setting [3]) was 2.1 ng·h/mL. Also, the “Effect of eltrombopag administration on plasma concentrations (in words)” value in series [1] was “did not lead to corresponding increases”. In addition, in series [1] (human, in vivo), the “AUC0−4, geometric mean ratio (90% CI) of rosuvastatin + eltrombopag arm to rosuvastatin alone arm” value is listed as 0.98 (0.91–1.07); P = 0.78; the “Cmax, geometric mean ratio (90% CI) of rosuvastatin + eltrombopag arm to rosuvastatin alone arm” value was 1.01 (0.93–1.09); P = 0.96; the “Food effects, fasted (AUC0−4) vs fed (AUC4−8)” value is recorded as “No food effects”. Also, at P-gp, the “Effect on intracellular accumulation of P-gp substrate [3H]digoxin” value is given as “did not affect”.

With `O=C(O)c1c(O)c(Cl)cc(Cl)c1O` [DCDBA, 3,5‐dichloro‐2,6‐dihydroxybenzoic acid], on OATP1B1, the OATP1B1 substrate classification entry was “not substrates”. In addition, the OATP1B3 substrate classification entry on OATP1B3 was “not substrates”. Further, at BCRP, the “Uptake in BCRP-expressing HEK293 cells compared to same cell line with Ko143” value is “significantly reduced” and the BCRP substrate classification entry is listed as “BCRP substrates”. Also, the “Baseline concentrations, heterozygous p.Q141K vs homozygous reference allele” value in the series on ABCG2 p.Q141K variant is “not statistically significant”. Besides, in series [1] (human), the “AUC0−24, geometric mean ratio (90% CI) of rosuvastatin + eltrombopag arm to rosuvastatin alone arm” value is recorded as 1.03 (0.97–1.10); P = 0.39; the C0 at 0 h is 0.8 ng/mL; the peak level (Cmax) was 0.98 ng/mL. Further, in series [1] (human, 10 mg), the C0 at 0 h is 0.73 ng/mL and the peak concentration (Cmax) stood at 1.03 ng/mL. The compound further had an exposure AUC(0-t) in series [1] (setting [2]) of 3.02 ng·h/mL. Besides, the AUC(0-t) in series [1] (human, 10 mg, AUC0−24, rosuvastatin alone arm) is 18.6 ng·h/mL. The AUC(0-t) in series [1] (setting [3]) was determined as 2.97 ng·h/mL. Besides, in series [1] (human, AUC0−24, rosuvastatin + eltrombopag arm), the AUC(0-t) amounted to 19.2 ng·h/mL. In addition, the “Effect of eltrombopag administration on plasma concentrations (in words)” value in series [1] is “did not lead to corresponding increases”. Moreover, in series [1] (human, in vivo), the “AUC0−4, geometric mean ratio (90% CI) of rosuvastatin + eltrombopag arm to rosuvastatin alone arm” value was 0.98 (0.93–1.04); P = 0.72; the “C0, geometric mean ratio (90% CI) of rosuvastatin + eltrombopag arm to rosuvastatin alone arm” value is 1.10 (1.00–1.21); P = 0.07; the “Cmax, geometric mean ratio (90% CI) of rosuvastatin + eltrombopag arm to rosuvastatin alone arm” value is 0.95 (0.85–1.06); P = 0.49; the “Food effects, fasted (AUC0−4) vs fed (AUC4−8)” value is listed as “No food effects”. For the same compound, the “Effect on intracellular accumulation of P-gp substrate [3H]digoxin” value at P-gp is “did not affect”.

For the origin of these results see article PMC12166265 (Clinical Pharmacology and Therapeutics, 2025).
